Data: ChEMBL document CHEMBL1138243, “Design of mechanism-based inhibitors of transthyretin amyloidosis: studies with biphenyl ethers and new structural templates” (J Med Chem, 2007)
Calls of active or inactive are those of the source. No cut-off for these calls is given here.

Tests used:
Neuro2a = test: Cytotoxicity against […] cells at 50 uM; assay type: functional, cell-based; details: Mus musculus
[1] = Cytotoxicity against TTR-induced […] cells assessed as viability at 50 uM after 72 hrs; assay type: functional; details: Mus musculus, N2a, read-out: Activity
Transthyretin [2] = target: T1, Transthyretin (Homo sapiens, UniProt P02766); test: Stabilization of urea-induced transthyretin dissociation at 5.4 uM at pH 7.2 after 1 hr relative to control
Transthyretin [3] = target: T1, Transthyretin; test: Inhibition of fibril elongation of preformed transthyretin at […] after 72 hrs by turbidity assay; assay type: functional
Transthyretin [4] = target: T1, Transthyretin; test: Inhibition of transthyretin fibril formation assessed as turbidity at 21.6 uM at pH 4.4 after 3 hrs; assay type: functional
Outline: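 Kinetics run with 7.2 µM TTR plus 21.6 µM inhibitor at pH 4.4, 37 °C. Turbidity at 340 nm was followed for 3 h. Initial fibrillization rate came from the linear slope of A340 versus time. Three experiments in triplicate.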

Transthyretin [5] = target: T1, Transthyretin; test: Inhibition of transthyretin amyloidosis assessed as fibril formation at 7.2 uM at pH 4.4 relative to control; assay type: functional; design: scale not given: the % may be the effect or the level left
Outline: (§1)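 WT TTR tetramer (7.2 µM) in pH 7 phosphate/KCl/EDTA was preincubated 1 h at 25 °C with inhibitor (7.2 or 21.6 µM; 1:1 or 1:3) in 1% DMSO. It was then diluted with pH 4.4 acetate/KCl/EDTA buffer and held stagnant 72 h at 37 °C. Turbidity was read at 340 nm as % fibril formation versus untreated (100%). Mean of five experiments.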

Transthyretin [6] = target: T1, Transthyretin; test: Inhibition of transthyretin amyloidosis assessed as fibril formation at 21.6 uM at pH 4.4 relative to control; assay type: functional; design: scale not given: the % may be the effect or the level left; outline: as §1
Transthyretin [7] = target: T1, Transthyretin; test: Inhibition of transthyretin fibril formation at pH 4.4 at 50 uM; assay type: functional; design: scale not given: the % may be the effect or the level left
Transthyretin [8] = target: T1, Transthyretin; test: Binding affinity to transthyretin at pH 4.4
Outline: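 Kd at pH 4.4 measured by fluorescence titration of TTR. Data were fitted to the Adair equation for two binding sites, giving Kd1 and Kd2. Experiments were run in triplicate.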

Transthyretin [9] = target: T1, Transthyretin; test: Stabilization of urea-induced transthyretin dissociation at 5.4 uM at pH 7.2 after […] relative to control
Transthyretin [10] = target: T1, Transthyretin; test: Inhibition of transthyretin fibril formation at pH 4.4; assay type: functional

SMILES	Activity (Neuro2a)	viability at 50 µM [1]	Activity (Transthyretin [2])	Activity (Transthyretin [3])	inhibition (Transthyretin [4])	Activity (Transthyretin [5])	Activity (Transthyretin [6])	Activity (Transthyretin [7])	Kd (Transthyretin [8])	Activity (Transthyretin [9])	Kd (Transthyretin [8]; read-out: Kd)	IC50 (Transthyretin [10])
O=C(O)c1ccc(Oc2ccc(Cl)cc2Cl)c(O)c1	Not toxic	86%	21%	Active	> 80%	29%	13.3%	0%	–	–	–	–
N[C@H](Cc1cc(I)c(Oc2cc(I)c(O)c(I)c2)c(I)c1)C(=O)O	–	–	27%	–	75%	48%	7%	–	–	–	–	–
COc1cc(CCl)ccc1Oc1ccccc1	Not toxic	86%	–	Active	> 80%	25%	0%	0%	Active	< 5%	–	–
O=C(O)c1ccc(Oc2ccccc2)c(O)c1	Not toxic	86%	–	Active	> 80%	32%	5%	5%	–	< 5%	0.027 µM	3.18 µM
Oc1cc(Cl)ccc1Oc1ccc(Cl)cc1Cl	–	–	47%	–	62%	75%	66%	41%	–	–	–	–
COc1cc(C(=O)O)ccc1Oc1ccc(Cl)cc1Cl	Not toxic	86%	–	Active	> 80%	10%	0%	0%	–	< 5%	–	–
COc1cc(C=O)ccc1Oc1ccccc1	Not toxic	86%	–	Active	> 80%	12%	0%	0%	–	< 5%	–	–
OCc1ccc(Oc2ccc(Cl)cc2Cl)c(O)c1	Not toxic	86%	–	Active	> 80%	12%	2.6%	11.5%	–	< 5%	–	–
COc1cc(C(=O)O)ccc1Oc1ccccc1	–	–	–	–	–	–	–	40%	–	–	–	41 µM
